Measured values reported in ChEMBL document CHEMBL1139401, “5-(4-Chlorophenyl)-5,6-dihydro-1,3-oxazepin-7(4H)-one derivatives as lipophilic cyclic analogues of baclofen: design, synthesis, and neuropharmacological evaluation” (2008).

What follows are molecules tested on Mus musculus (assay: Neuropharmacological effect in albino mouse assessed as endurance time at 3 mg/kg, ip after 45 mins by rotarod test). Details: route intraperitoneal.
Type: functional
Outline: (§1)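 For the rotarod, the cylinder was 6 cm diameter, 30 cm high and turned at 12 rpm. Male albino mice were trained the day before to stay on for 300 s, and those not reaching this were excluded. Endurance time (max 300 s) was measured 30, 45, 60 and 90 min after ip drug in DMSO or vehicle. Five mice per group; mean ± SEM.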

SMILES	Activity [s]
CCCCCCCC/C=C/CCCCCCCC1=NCC(c2ccc(Cl)cc2)CC(=O)O1 (centres undefined)	175
O=C1CC(c2ccc(Cl)cc2)CN=C(Cc2ccccc2)O1 (centres undefined)	185
CC1=NCC(c2ccc(Cl)cc2)CC(=O)O1 (centres undefined)	300

The molecules below were run on Mus musculus (assay: Neuropharmacological effect in albino mouse assessed as endurance time at 3 mg/kg, ip after 60 mins by rotarod test). Details: route intraperitoneal.
Type: functional
Outline: as §1

SMILES	Activity [s]
CCCCCCCC/C=C/CCCCCCCC1=NCC(c2ccc(Cl)cc2)CC(=O)O1 (centres undefined)	155
O=C1CC(c2ccc(Cl)cc2)CN=C(Cc2ccccc2)O1 (centres undefined)	0
CC1=NCC(c2ccc(Cl)cc2)CC(=O)O1 (centres undefined)	300

These molecules were tested on Mus musculus (assay: Neuropharmacological effect in albino mouse assessed as endurance time at 3 mg/kg, ip after 90 mins by rotarod test). Details: route intraperitoneal.
Type: functional
Outline: as §1

SMILES	Activity [s]
CCCCCCCC/C=C/CCCCCCCC1=NCC(c2ccc(Cl)cc2)CC(=O)O1 (centres undefined)	128
O=C1CC(c2ccc(Cl)cc2)CN=C(Cc2ccccc2)O1 (centres undefined)	0
CC1=NCC(c2ccc(Cl)cc2)CC(=O)O1 (centres undefined)	300

What follows are molecules tested on Mus musculus (assay: Muscle relaxant activity in albino mouse at 3 mg/kg, ip after 30 mins by traction test). Details: route intraperitoneal.
Type: functional
Set-up: scale not given: the % may be the effect or the level left
Outline: (§2)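 Traction test in male albino mice (20–25 g), five per group, given drug ip in DMSO. Success required touching the wire with at least one hind paw within 5 s; otherwise scored as failure. Mice were tested 30, 45, 60 and 90 min after dosing, immediately before the rotarod. Results are % successful, mean ± SEM.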

SMILES	Activity [%]
CCCCCCCC/C=C/CCCCCCCC1=NCC(c2ccc(Cl)cc2)CC(=O)O1 (centres undefined)	35
O=C1CC(c2ccc(Cl)cc2)CN=C(Cc2ccccc2)O1 (centres undefined)	27
CC1=NCC(c2ccc(Cl)cc2)CC(=O)O1 (centres undefined)	100

The molecules below were run on Mus musculus (assay: Muscle relaxant activity in albino mouse at 3 mg/kg, ip after 45 mins by traction test). Details: route intraperitoneal.
Type: functional
Set-up: scale not given: the % may be the effect or the level left
Outline: as §2

SMILES	Activity [%]
CCCCCCCC/C=C/CCCCCCCC1=NCC(c2ccc(Cl)cc2)CC(=O)O1 (centres undefined)	35
O=C1CC(c2ccc(Cl)cc2)CN=C(Cc2ccccc2)O1 (centres undefined)	25
CC1=NCC(c2ccc(Cl)cc2)CC(=O)O1 (centres undefined)	100

Each molecule was assayed on Mus musculus (assay: Muscle relaxant activity in albino mouse at 3 mg/kg, ip after 60 mins by traction test). Details: route intraperitoneal.
Type: functional
Set-up: scale not given: the % may be the effect or the level left
Outline: as §2

SMILES	Activity [%]
CCCCCCCC/C=C/CCCCCCCC1=NCC(c2ccc(Cl)cc2)CC(=O)O1 (centres undefined)	33
O=C1CC(c2ccc(Cl)cc2)CN=C(Cc2ccccc2)O1 (centres undefined)	25
CC1=NCC(c2ccc(Cl)cc2)CC(=O)O1 (centres undefined)	100

Each molecule was assayed on Mus musculus (assay: Muscle relaxant activity in albino mouse at 3 mg/kg, ip after 90 mins by traction test). Details: route intraperitoneal.
Type: functional
Set-up: scale not given: the % may be the effect or the level left
Outline: as §2

SMILES	Activity [%]
CCCCCCCC/C=C/CCCCCCCC1=NCC(c2ccc(Cl)cc2)CC(=O)O1 (centres undefined)	31
O=C1CC(c2ccc(Cl)cc2)CN=C(Cc2ccccc2)O1 (centres undefined)	22
CC1=NCC(c2ccc(Cl)cc2)CC(=O)O1 (centres undefined)	100

These molecules were tested on Mus musculus (assay: Analgesic activity in albino mouse assessed as retention latency at 3 mg/kg, ip after 30 mins by hot plate test). Details: route intraperitoneal.
Type: functional
Outline: (§3)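 Male albino mice (20–25 g), five per group, given drug in DMSO ip; vehicle controls got DMSO alone. Mice were placed in a glass cylinder on a 54 °C metal plate. Latency to hind-paw lick or jump was recorded, with a 30 s cut-off. Testing was 30, 45, 60 and 90 min post-injection. Values are mean ± SEM.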

SMILES	Activity [s]
CCCCCCCC/C=C/CCCCCCCC1=NCC(c2ccc(Cl)cc2)CC(=O)O1 (centres undefined)	9.34
O=C1CC(c2ccc(Cl)cc2)CN=C(Cc2ccccc2)O1 (centres undefined)	9.53
CC1=NCC(c2ccc(Cl)cc2)CC(=O)O1 (centres undefined)	8.12

What follows are molecules tested on Mus musculus (assay: Analgesic activity in albino mouse assessed as retention latency at 3 mg/kg, ip after 45 mins by hot plate test). Details: route intraperitoneal.
Type: functional
Outline: as §3

SMILES	Activity [s]
CCCCCCCC/C=C/CCCCCCCC1=NCC(c2ccc(Cl)cc2)CC(=O)O1 (centres undefined)	15.77
O=C1CC(c2ccc(Cl)cc2)CN=C(Cc2ccccc2)O1 (centres undefined)	15.38
CC1=NCC(c2ccc(Cl)cc2)CC(=O)O1 (centres undefined)	8.22

These molecules were tested on Mus musculus (assay: Analgesic activity in albino mouse assessed as retention latency at 3 mg/kg, ip after 60 mins by hot plate test). Details: route intraperitoneal.
Type: functional
Outline: as §3

SMILES	Activity [s]
CCCCCCCC/C=C/CCCCCCCC1=NCC(c2ccc(Cl)cc2)CC(=O)O1 (centres undefined)	23.61
O=C1CC(c2ccc(Cl)cc2)CN=C(Cc2ccccc2)O1 (centres undefined)	25.63
CC1=NCC(c2ccc(Cl)cc2)CC(=O)O1 (centres undefined)	9.22

Each molecule was assayed on Mus musculus (assay: Analgesic activity in albino mouse assessed as retention latency at 3 mg/kg, ip after 90 mins by hot plate test). Details: route intraperitoneal.
Type: functional
Outline: as §3

SMILES	Activity [s]
CCCCCCCC/C=C/CCCCCCCC1=NCC(c2ccc(Cl)cc2)CC(=O)O1 (centres undefined)	28.43
O=C1CC(c2ccc(Cl)cc2)CN=C(Cc2ccccc2)O1 (centres undefined)	28.73
CC1=NCC(c2ccc(Cl)cc2)CC(=O)O1 (centres undefined)	9.33

What follows are molecules tested on Mus musculus (assay: Neuropharmacological effect in albino mouse assessed as onset of loss of righting reflex at 3 mg/kg, ip). Details: route intraperitoneal.
Type: functional
Outline: (§4)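 Male albino mice (20–25 g), five per group, injected ip (drug in DMSO). Loss of righting reflex was inability to right within 30 s, after which mice were laid supine in a 90° trough. Return was righting twice within 1 min. Onset was recorded, and duration was the time from loss to return. Values are mean ± SEM.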

SMILES	Activity [min]
CCCCCCCC/C=C/CCCCCCCC1=NCC(c2ccc(Cl)cc2)CC(=O)O1 (centres undefined)	38.65
O=C1CC(c2ccc(Cl)cc2)CN=C(Cc2ccccc2)O1 (centres undefined)	42.12

Each molecule was assayed on Mus musculus (assay: Neuropharmacological effect in albino mouse assessed as duration of loss of righting reflex at 3 mg/kg, ip). Details: route intraperitoneal.
Type: functional
Outline: as §4

SMILES	Activity [min]
CCCCCCCC/C=C/CCCCCCCC1=NCC(c2ccc(Cl)cc2)CC(=O)O1 (centres undefined)	93.37
O=C1CC(c2ccc(Cl)cc2)CN=C(Cc2ccccc2)O1 (centres undefined)	112.36

What follows are molecules tested on Mus musculus (assay: Neuropharmacological effect in albino mouse assessed as spontaneous locomotor activity at 3 mg/kg, ip after 30 mins). Details: route intraperitoneal.
Type: functional
Outline: (§5)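 Male albino mice (20–25 g), five per group, got ip drug in DMSO or DMSO vehicle and went back to their home cages. After 30, 45, 60 or 90 min each was placed alone in a Plexiglas box and spontaneous locomotor activity was recorded. Tests were run in the morning. Values are mean ± SEM.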

SMILES	Activity [m]
CCCCCCCC/C=C/CCCCCCCC1=NCC(c2ccc(Cl)cc2)CC(=O)O1 (centres undefined)	11.45
O=C1CC(c2ccc(Cl)cc2)CN=C(Cc2ccccc2)O1 (centres undefined)	0
CC1=NCC(c2ccc(Cl)cc2)CC(=O)O1 (centres undefined)	45.24

Each molecule was assayed on Mus musculus (assay: Neuropharmacological effect in albino mouse assessed as spontaneous locomotor activity at 3 mg/kg, ip after 45 mins). Details: route intraperitoneal.
Type: functional
Outline: as §5

SMILES	Activity [m]
CCCCCCCC/C=C/CCCCCCCC1=NCC(c2ccc(Cl)cc2)CC(=O)O1 (centres undefined)	9.33
O=C1CC(c2ccc(Cl)cc2)CN=C(Cc2ccccc2)O1 (centres undefined)	0
CC1=NCC(c2ccc(Cl)cc2)CC(=O)O1 (centres undefined)	43.46

These molecules were tested on Mus musculus (assay: Neuropharmacological effect in albino mouse assessed as spontaneous locomotor activity at 3 mg/kg, ip after 60 mins). Details: route intraperitoneal.
Type: functional
Outline: as §5

SMILES	Activity [m]
CCCCCCCC/C=C/CCCCCCCC1=NCC(c2ccc(Cl)cc2)CC(=O)O1 (centres undefined)	10.61
O=C1CC(c2ccc(Cl)cc2)CN=C(Cc2ccccc2)O1 (centres undefined)	0
CC1=NCC(c2ccc(Cl)cc2)CC(=O)O1 (centres undefined)	42.79

These molecules were tested on Mus musculus (assay: Neuropharmacological effect in albino mouse assessed as spontaneous locomotor activity at 3 mg/kg, ip after 90 mins). Details: route intraperitoneal.
Type: functional
Outline: as §5

SMILES	Activity [m]
CCCCCCCC/C=C/CCCCCCCC1=NCC(c2ccc(Cl)cc2)CC(=O)O1 (centres undefined)	9.25
O=C1CC(c2ccc(Cl)cc2)CN=C(Cc2ccccc2)O1 (centres undefined)	0
CC1=NCC(c2ccc(Cl)cc2)CC(=O)O1 (centres undefined)	40.13

What follows are molecules tested on Mus musculus (assay: Neuropharmacological effect in albino mouse assessed as endurance time at 3 mg/kg, ip after 30 mins by rotarod test). Details: route intraperitoneal.
Type: functional
Outline: as §1

SMILES	Activity [s]
CCCCCCCC/C=C/CCCCCCCC1=NCC(c2ccc(Cl)cc2)CC(=O)O1 (centres undefined)	198
O=C1CC(c2ccc(Cl)cc2)CN=C(Cc2ccccc2)O1 (centres undefined)	234
CC1=NCC(c2ccc(Cl)cc2)CC(=O)O1 (centres undefined)	300

What follows are molecules tested on Mus musculus (assay: Decrease in cognitive impairment in albino mouse assessed as retention latency at 3 mg/kg, ip after 30 mins by passive avoidance reflex test). Details: route intraperitoneal.
Type: functional
Outline: (§6)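 Passive avoidance in male albino mice (20–25 g), five per group, housed singly from the day before training. Drug in DMSO was given ip 30, 45, 60 or 90 min before the training trial. Mice were put in the light side of a two-compartment apparatus and the door to the dark side was opened. The retention test next day used the shock generator off. Latency reported as mean ± SEM.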

SMILES	Activity [s]
CCCCCCCC/C=C/CCCCCCCC1=NCC(c2ccc(Cl)cc2)CC(=O)O1 (centres undefined)	146.23
O=C1CC(c2ccc(Cl)cc2)CN=C(Cc2ccccc2)O1 (centres undefined)	125.64
CC1=NCC(c2ccc(Cl)cc2)CC(=O)O1 (centres undefined)	163.23

The molecules below were run on Mus musculus (assay: Decrease in cognitive impairment in albino mouse assessed as retention latency at 3 mg/kg, ip after 45 mins by passive avoidance reflex test). Details: route intraperitoneal.
Type: functional
Outline: as §6

SMILES	Activity [s]
CCCCCCCC/C=C/CCCCCCCC1=NCC(c2ccc(Cl)cc2)CC(=O)O1 (centres undefined)	110.36
O=C1CC(c2ccc(Cl)cc2)CN=C(Cc2ccccc2)O1 (centres undefined)	106.56
CC1=NCC(c2ccc(Cl)cc2)CC(=O)O1 (centres undefined)	163.23

Each molecule was assayed on Mus musculus (assay: Decrease in cognitive impairment in albino mouse assessed as retention latency at 3 mg/kg, ip after 60 mins by passive avoidance reflex test). Details: route intraperitoneal.
Type: functional
Outline: as §6

SMILES	Activity [s]
CCCCCCCC/C=C/CCCCCCCC1=NCC(c2ccc(Cl)cc2)CC(=O)O1 (centres undefined)	75.44
O=C1CC(c2ccc(Cl)cc2)CN=C(Cc2ccccc2)O1 (centres undefined)	70.34
CC1=NCC(c2ccc(Cl)cc2)CC(=O)O1 (centres undefined)	160.43

What follows are molecules tested on Mus musculus (assay: Decrease in cognitive impairment in albino mouse assessed as retention latency at 3 mg/kg, ip after 90 mins by passive avoidance reflex test). Details: route intraperitoneal.
Type: functional
Outline: as §6

SMILES	Activity [s]
CCCCCCCC/C=C/CCCCCCCC1=NCC(c2ccc(Cl)cc2)CC(=O)O1 (centres undefined)	68.44
O=C1CC(c2ccc(Cl)cc2)CN=C(Cc2ccccc2)O1 (centres undefined)	65.34
CC1=NCC(c2ccc(Cl)cc2)CC(=O)O1 (centres undefined)	164.56
